Source: ChEMBL document CHEMBL1158073, “Bioactive compounds from the seed fungus Menisporopsis theobromae BCC 3975” (J Nat Prod, 2006)
Converted amounts (≈) assume the structure as drawn. Where a name gives a salt, the structure may show the parent alone.

Columns and labels:
[1] = Cytotoxicity against human BC1 cells by colorimetric method; format: functional, cell-based
In short: (§1)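 Colorimetric cytotoxicity assay following Skehan and co-workers. Cells: BC-1 (human breast cancer) and NCI-H187 (human small cell lung cancer). IC50 values reported in μM. Ellipticine served as the standard positive control.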

[2] = tested on: NCI-H187; test: Cytotoxicity against human NCI-H187 cells by colorimetric method; format: functional, cell-based; in short: as §1
[3] = tested on: KB; test: Cytotoxicity against human KB cells by colorimetric method; format: functional, cell-based
[4] = tested on: Mycobacterium tuberculosis; test: Antimycobacterial activity against Mycobacterium tuberculosis H37Ra by microplate alamar blue assay; format: functional
In short: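 M. tuberculosis H37Ra tested by microplate Alamar Blue assay, value reported as MIC. Isoniazid and kanamycin sulfate as reference compounds.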

[5] = tested on: Plasmodium falciparum; test: Antimalarial activity against multidrug-resistant Plasmodium falciparum K1 by [3H]hypoxanthine uptake; format: functional, organism-based
In short: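 P. falciparum K1 kept in continuous culture; in vitro microculture radioisotope method. IC50 taken as the concentration giving 50% reduction in parasite growth, read as uptake of [3H]hypoxanthine. Dihydroartemisinin as positive control.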

Cc1c2ccncc2c(C)c2c1[nH]c1ccccc12 [ELLIPTECINE]
IC50 [1]: 5.93 µM | IC50 [2]: 1.59 µM | IC50 [3]: 5.41 µM

O=C1c2c(O)cccc2[C@H](O)[C@H](O)[C@H]1O
IC50 [1]: > 95.2 µM | IC50 [2]: 56.6 µM | MIC [4]: 952 µM (≈ 200 µg/mL) | IC50 [5]: > 95.2 µM | IC50 [3]: > 95.2 µM

NC[C@H]1O[C@H](O[C@H]2[C@H](O)[C@@H](O[C@H]3O[C@H](CO)[C@@H](O)[C@H](N)[C@H]3O)[C@H](N)C[C@@H]2N)[C@H](O)[C@@H](O)[C@@H]1O [KANAMYCIN SULFATE]
MIC [4]: 3.43 µM

C/C=C/C(C=O)=C\C=C\C(O)C(O)[C@@H]1O[C@H]1CO (relative stereo)
IC50 [1]: > 78.7 µM | IC50 [2]: > 78.7 µM | MIC [4]: > 787 µM | IC50 [5]: > 78.7 µM | IC50 [3]: > 78.7 µM

NNC(=O)c1ccncc1 [ISONIAZID]
MIC [4]: 0.29 µM (≈ 0.0398 µg/mL)

CC(O)CCC/C=C/C(O)C(O)/C=C/c1c(CC(O)C(C)(C)O)ccc(O)c1C=O (stereo unspecified)
IC50 [1]: > 47.3 µM | IC50 [2]: > 47.3 µM | MIC [4]: 474 µM (≈ 200 µg/mL) | IC50 [5]: > 47.3 µM | IC50 [3]: > 47.3 µM

CS[C@@]12CC3=CC=C[C@H](O)[C@H]3N1C(=O)[C@]1(SC)CC3=COC=C[C@H](O)[C@H]3N1C2=O
IC50 [1]: > 46 µM | IC50 [2]: > 46 µM | MIC [4]: 7.14 µM (≈ 3.1 µg/mL) | IC50 [5]: > 46 µM | IC50 [3]: > 46 µM

C/C=C(\C)C(=O)C(C)C(O)C(C)C(=O)O[C@H]1C=COC=C2C[C@@]3(SC)C(=O)N4c5c(O)cccc5[C@@H](O)[C@@]4(SC)C(=O)N3[C@@H]21 (stereo partly specified)
IC50 [1]: > 31 µM | IC50 [2]: 20.3 µM | MIC [4]: 1.24 µM (≈ 0.8 µg/mL) | IC50 [5]: 2.95 µM | IC50 [3]: > 31 µM

CCCCC/C=C/C(O)C(O)/C=C/c1c(CC(O)C(C)(C)O)ccc(O)c1CO (stereo unspecified)
IC50 [1]: > 49 µM | IC50 [2]: > 49 µM | MIC [4]: 245 µM (≈ 100 µg/mL) | IC50 [5]: > 49 µM | IC50 [3]: > 49 µM

C[C@H]1[C@@H](O)O[C@@H]2O[C@@]3(C)CC[C@H]4[C@H](C)CC[C@@H]1[C@@]24OO3 [ARTENIMOL]
IC50 [5]: 0.004 µM

C/C=C(\C)C(=O)C(C)C(O)C(C)C(=O)O[C@H]1C=COC=C2C[C@@]3(SC)C(=O)N4[C@H]5C(=CC=C[C@@H]5O)[C@@H](O)[C@@]4(SC)C(=O)N3[C@@H]21 (stereo partly specified)
IC50 [1]: 29.2 µM | IC50 [2]: 22.9 µM | MIC [4]: 155 µM (≈ 100 µg/mL) | IC50 [5]: > 30.9 µM | IC50 [3]: > 30.9 µM

CCCC(=O)CC/C=C/[C@H](O)[C@@H]1O[C@H]1CO
IC50 [1]: > 30.3 µM | IC50 [2]: > 30.3 µM | MIC [4]: > 303 µM | IC50 [5]: > 30.3 µM | IC50 [3]: > 30.3 µM
